Reference: ChEMBL document CHEMBL2157862, “A novel spirocyclic tropanyl-Δ²-isoxazoline derivative enhances citalopram and paroxetine binding to serotonin transporters as well as serotonin uptake” (Bioorg Med Chem, 2012)
Calls of active or inactive are those of the source. No cut-off for these calls is given here.

target: Sodium-dependent dopamine transporter (Rattus norvegicus, UniProt P23977); experiment: Displacement of [3H]-WIN35428 from DAT in rat striatal membranes after 90 mins; type: cell membranes, Membrane; conditions: not given
Sequence (P23977 whole entry): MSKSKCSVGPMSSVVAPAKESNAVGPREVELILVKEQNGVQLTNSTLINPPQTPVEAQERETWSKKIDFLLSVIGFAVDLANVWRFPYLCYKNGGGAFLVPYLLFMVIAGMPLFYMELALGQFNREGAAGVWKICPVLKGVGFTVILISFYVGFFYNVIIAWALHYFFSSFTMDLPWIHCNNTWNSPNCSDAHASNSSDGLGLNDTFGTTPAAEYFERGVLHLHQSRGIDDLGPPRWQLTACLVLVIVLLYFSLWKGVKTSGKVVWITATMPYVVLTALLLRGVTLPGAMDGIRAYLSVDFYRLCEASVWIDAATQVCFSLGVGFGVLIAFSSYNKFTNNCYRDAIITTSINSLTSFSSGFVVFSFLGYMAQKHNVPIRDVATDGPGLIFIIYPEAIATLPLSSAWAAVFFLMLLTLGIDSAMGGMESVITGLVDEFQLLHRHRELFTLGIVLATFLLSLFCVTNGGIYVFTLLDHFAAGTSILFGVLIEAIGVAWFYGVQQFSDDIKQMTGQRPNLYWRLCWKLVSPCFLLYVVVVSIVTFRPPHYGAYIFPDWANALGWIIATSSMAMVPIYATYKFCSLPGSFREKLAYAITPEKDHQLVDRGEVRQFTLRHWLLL
Method in brief: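 Frozen rat striatal membranes in 50 mM Tris-HCl pH 7.4 with 120 mM NaCl and 5 mM KCl, incubated 90 min at 4 °C with 2 nM [3H]WIN 35,428. Nonspecific binding defined with 3 µM nomifensine. Stopped by rapid filtration on albumin-presoaked GF/B filters, then scintillation counting.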

SMILES	IC50
O=C1C[C@]2(C[C@H]3CC[C@@H](C2)N3)ON1	5 µM
CCOC1=NO[C@]2(C1)C[C@H]1CC[C@@H](C2)N1C	5 µM
CCOC1=NO[C@]2(C1)C[C@H]1CC[C@@H](C2)[N+]1(C)C	5 µM
CCOC1=NO[C@]2(C1)C[C@H]1CC[C@@H](C2)N1	5 µM
c1ccc(COC2=NO[C@]3(C2)C[C@H]2CC[C@@H](C3)N2)cc1	5 µM

target: Sodium-dependent serotonin transporter (Rattus norvegicus) (UniProt P31652); experiment: Displacement of [3H]-citalopram from SERT in rat cortical membranes at 10 uM after 60 mins; type: cell membranes; conditions: Membrane
Sequence (P31652 whole entry): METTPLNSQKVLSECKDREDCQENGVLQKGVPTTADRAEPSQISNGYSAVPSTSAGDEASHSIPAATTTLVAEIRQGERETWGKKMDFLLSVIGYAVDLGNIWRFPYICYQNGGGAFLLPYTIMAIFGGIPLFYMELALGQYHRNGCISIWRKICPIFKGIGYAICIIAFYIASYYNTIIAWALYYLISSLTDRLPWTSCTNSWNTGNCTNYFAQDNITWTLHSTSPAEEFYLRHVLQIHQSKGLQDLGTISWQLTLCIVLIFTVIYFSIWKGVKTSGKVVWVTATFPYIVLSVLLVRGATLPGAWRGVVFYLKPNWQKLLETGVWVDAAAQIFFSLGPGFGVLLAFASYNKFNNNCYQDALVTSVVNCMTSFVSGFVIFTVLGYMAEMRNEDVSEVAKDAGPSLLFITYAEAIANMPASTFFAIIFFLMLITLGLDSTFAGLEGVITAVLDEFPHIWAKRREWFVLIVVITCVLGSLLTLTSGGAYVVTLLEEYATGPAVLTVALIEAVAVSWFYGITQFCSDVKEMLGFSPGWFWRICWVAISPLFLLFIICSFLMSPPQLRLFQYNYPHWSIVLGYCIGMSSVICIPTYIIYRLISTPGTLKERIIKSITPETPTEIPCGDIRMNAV
Method in brief: (§1)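 Frozen rat cortical membranes (washed pellets) in 50 mM Tris-HCl pH 7.4 with 120 mM NaCl and 5 mM KCl, incubated with [3H]citalopram with or without compound. Nonspecific binding defined with 10 µM (S)-citalopram. Bound radioactivity measured by filtration and scintillation counting. Mean ± S.E.M. of replicates; Student's t test vs vehicle.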

SMILES	inhibition
C#CCOC1=NO[C@]2(C1)C[C@H]1CC[C@@H](C2)N1C	inactive
C[N+]1(C)[C@@H]2CC[C@H]1C[C@@]1(CC(Br)=NO1)C2	inactive
O=C1C[C@]2(C[C@H]3CC[C@@H](C2)N3)ON1	inactive
C#CCOC1=NO[C@]2(C1)C[C@H]1CC[C@@H](C2)N1	inactive
COC1=NO[C@]2(C1)C[C@H]1CC[C@@H](C2)N1	inactive
C[N+]1(C)[C@@H]2CC[C@H]1C[C@@]1(CC(CO)=NO1)C2	inactive
CCOC1=NO[C@]2(C1)C[C@H]1CC[C@@H](C2)N1C	inactive
CN1[C@@H]2CC[C@H]1C[C@@]1(CC(CO)=NO1)C2	inactive
CN1[C@@H]2CC[C@H]1C[C@@]1(CC(OCc3ccccc3)=NO1)C2	inactive
CCOC1=NO[C@]2(C1)C[C@H]1CC[C@@H](C2)[N+]1(C)C	inactive
CCOC(=O)C1=NO[C@]2(C1)C[C@H]1CC[C@@H](C2)N1C	inactive
CCOC1=NO[C@]2(C1)C[C@H]1CC[C@@H](C2)N1	inactive
CN1[C@@H]2CC[C@H]1C[C@@]1(CC(Br)=NO1)C2	inactive
C#CCOC1=NO[C@]2(C1)C[C@H]1CC[C@@H](C2)[N+]1(C)C	inactive
c1ccc(COC2=NO[C@]3(C2)C[C@H]2CC[C@@H](C3)N2)cc1	inactive
COC1=NO[C@]2(C1)C[C@H]1CC[C@@H](C2)N1C	inactive
BrC1=NO[C@]2(C1)C[C@H]1CC[C@@H](C2)N1	inactive
CCOC(=O)C1=NO[C@]2(C1)C[C@H]1CC[C@@H](C2)[N+]1(C)C	inactive
C[N+]1(C)[C@@H]2CC[C@H]1C[C@@]1(CC(OCc3ccccc3)=NO1)C2	inactive
CN1O[C@]2(CC1=O)C[C@H]1CC[C@@H](C2)N1C	inactive
CN1[C@@H]2CC[C@H]1C[C@@]1(CC(=O)NO1)C2	inactive
COC1=NO[C@]2(C1)C[C@H]1CC[C@@H](C2)[N+]1(C)C	inactive

target: Sodium-dependent serotonin transporter (Rattus norvegicus, UniProt P31652); experiment: Displacement of [3H]-citalopram from SERT in rat cortical membranes after 60 mins; type: cell membranes, Membrane; conditions: not given; method in brief: as §1
Sequence (P31652 whole entry): as above

SMILES	IC50
CN1O[C@]2(CC1=O)C[C@H]1CC[C@@H](C2)N1	5 µM

target: Sodium-dependent serotonin transporter (Rattus norvegicus) (UniProt P31652); experiment: Increase of [3H]-citalopram binding to SERT in rat cortical membranes at 10 uM after 60 mins; type: cell membranes; conditions: Membrane; method in brief: as §1

SMILES	Activity
CCOC1=NO[C@]2(C1)C[C@H]1CC[C@@H](C2)N1C	11%
COC1=NO[C@]2(C1)C[C@H]1CC[C@@H](C2)N1C	25%

target: Sodium-dependent serotonin transporter (Rattus norvegicus) (UniProt P31652); experiment: Increase of SERT-mediated [3H]-5HT uptake in rat brain cortex synaptosomes at 10 uM after 7 mins by scintillation counting; type: subcellular; conditions: not given
Method in brief: (§2)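 Rat cortex P2 synaptosomes from 0.32 M sucrose homogenate, resuspended in HEPES-buffered saline pH 7.4 with glucose, ascorbate and pargyline. Aliquots equal to 3 mg tissue preincubated 7 min at 35 °C with compound. Uptake then ran 5 min after adding 100 nM [3H]5-HT, stopped by filtration, and counted by scintillation. Nonspecific uptake defined with 10 µM (S)-citalopram.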

SMILES	Activity
COC1=NO[C@]2(C1)C[C@H]1CC[C@@H](C2)N1C	30%

target: Sodium-dependent serotonin transporter (Rattus norvegicus) (UniProt P31652); experiment: Increase of [3H]-citalopram binding to SERT in rat cortical membranes after 60 mins; type: cell membranes; conditions: Membrane; method in brief: as §1

SMILES	Activity
COC1=NO[C@]2(C1)C[C@H]1CC[C@@H](C2)N1C	Dose-dependent effect
CN1O[C@]2(CC1=O)C[C@H]1CC[C@@H](C2)N1C	inactive

target: Sodium-dependent serotonin transporter (Rattus norvegicus) (UniProt P31652); experiment: Increase of SERT-mediated [3H]-5HT uptake in rat brain cortex synaptosomes after 7 mins by scintillation counting; type: subcellular; conditions: not given; method in brief: as §2

SMILES	Activity
COC1=NO[C@]2(C1)C[C@H]1CC[C@@H](C2)N1C	Dose-dependent effect

target: Sodium-dependent serotonin transporter (Rattus norvegicus) (UniProt P31652); experiment: Increase of [3H]-citalopram binding to SERT in rat cortical membranes at 10 to 30 uM after 60 mins; type: cell membranes; conditions: Membrane; method in brief: as §1

SMILES	Activity
COC1=NO[C@]2(C1)C[C@H]1CC[C@@H](C2)N1C	Active

target: Sodium-dependent serotonin transporter (Rattus norvegicus) (UniProt P31652); experiment: Increase of SERT-mediated [3H]-5HT uptake in rat brain cortex synaptosomes at 10 to 30 uM after 7 mins by scintillation counting; type: subcellular; conditions: not given; method in brief: as §2

SMILES	Activity
COC1=NO[C@]2(C1)C[C@H]1CC[C@@H](C2)N1C	Active

target: Sodium-dependent serotonin transporter (Rattus norvegicus) (UniProt P31652); experiment: Increase of [3H]-citalopram binding to SERT in rat cortical membranes at 3 to 30 uM after 60 mins; type: cell membranes; conditions: Membrane; method in brief: as §1

SMILES	Activity
CCOC1=NO[C@]2(C1)C[C@H]1CC[C@@H](C2)N1C	Active

target: Sodium-dependent serotonin transporter (Rattus norvegicus) (UniProt P31652); experiment: Increase of SERT-mediated [3H]-5HT uptake in rat brain cortex synaptosomes at 3 to 100 uM after 7 mins by scintillation counting; type: subcellular; conditions: not given; method in brief: as §2

SMILES	Activity
CCOC1=NO[C@]2(C1)C[C@H]1CC[C@@H](C2)N1C	Active

target: Sodium-dependent serotonin transporter (Rattus norvegicus) (UniProt P31652); experiment: Increase of [3H]paroxetine binding to SERT in rat cortical membranes at 10 uM after 60 mins; type: cell membranes; conditions: Membrane
Method in brief: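 Saturation binding in rat cortical membranes (Tris-HCl 50 mM pH 7.4, 120 mM NaCl, 5 mM KCl) at varied [3H]paroxetine concentrations, with or without 10 µM compound. Specific binding by scintillation counting. Mean ± SD of 4 replicates. One-site hyperbola fit gave Bmax and Kd.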

SMILES	Activity
COC1=NO[C@]2(C1)C[C@H]1CC[C@@H](C2)N1C	Active
